Shown are actives, neighbours in structure and some others; about 1.5% of the full set was active somewhere.
CCR6 antag = blocks CCL20-driven beta-arrestin recruitment at human CCR6. 0.49% of 340,000 active. CHO-K1 CCR6 PathHunter beta-arrestin, luminescence, CCL20-stimulated. inhibition, % at 20 µM. P51684;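 active = compounds whose inhibition of the agonist-driven luminescence signal at 20 µM reaches about 50%, limit read from the data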;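 note: cells stimulated with CCL20 at 14 nM final; plate controls were DMSO with CCL20 for no effect and DMSO without agonist for full effect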
Target sequence (P51684 whole entry, looked up): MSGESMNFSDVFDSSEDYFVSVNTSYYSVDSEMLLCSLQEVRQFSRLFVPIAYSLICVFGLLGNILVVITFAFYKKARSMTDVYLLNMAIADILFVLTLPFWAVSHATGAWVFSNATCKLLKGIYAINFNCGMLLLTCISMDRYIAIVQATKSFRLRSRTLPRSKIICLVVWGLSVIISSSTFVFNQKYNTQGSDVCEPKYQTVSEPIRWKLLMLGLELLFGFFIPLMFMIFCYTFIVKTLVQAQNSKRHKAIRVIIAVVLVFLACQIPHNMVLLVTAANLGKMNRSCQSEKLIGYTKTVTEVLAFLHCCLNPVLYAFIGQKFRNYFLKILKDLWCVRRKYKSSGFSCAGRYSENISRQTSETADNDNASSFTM
EBI2 antag = blocks human EBI2 receptor beta-arrestin signaling; P32249; EBI2 beta-arrestin recruitment, luminescence, 7a,25-OHC stimulated; inhibition, % at 5 µM; 0.81% of 360,000 active; AID 651636; in the data active = inhibition above about 38%;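 note: enzyme fragment complementation signal reports receptor beta-arrestin coupling in cells; 0% = agonist plus DMSO wells and 100% = wells without agonist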
Target sequence (P32249 whole entry, looked up, the tested form may be a part): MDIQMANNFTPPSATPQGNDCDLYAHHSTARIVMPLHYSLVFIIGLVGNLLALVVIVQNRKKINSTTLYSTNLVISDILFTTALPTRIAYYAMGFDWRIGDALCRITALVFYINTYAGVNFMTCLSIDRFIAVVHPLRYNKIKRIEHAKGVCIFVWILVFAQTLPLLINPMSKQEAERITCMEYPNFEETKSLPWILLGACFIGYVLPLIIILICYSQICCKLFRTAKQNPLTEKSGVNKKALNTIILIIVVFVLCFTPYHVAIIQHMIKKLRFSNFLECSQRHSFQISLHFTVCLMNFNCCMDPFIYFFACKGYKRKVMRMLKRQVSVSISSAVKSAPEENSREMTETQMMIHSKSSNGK
CXCR6 inh = blocks human CXCR6 beta-arrestin recruitment. O00574. CHO-K1 PathHunter CXCR6 beta-arrestin, luminescence. inhibition, % at 20 µM. 0.36% of 360,000 active. AID 602244; in the data active = inhibition above about 34%, passing the limit was not always enough;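 note: antagonist mode with CXCL16 agonist at 10 nM final; 0% = 10 nM CXCL16 with DMSO and 100% = unstimulated wells without agonist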
APJ antag = antagonists of human APJ apelin receptor; CHO-K1 APJ beta-arrestin complementation, luminescence; P35414; inhibition, % at 20 µM; 0.32% of 330,000 active;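 active = inhibition above about 40% at 20 µM, limit read from the data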;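 note: cells challenged with 10 nM apelin-13 agonist together with compound; plate controls were apelin-13 plus DMSO wells for no effect and DMSO wells lacking apelin-13 for full effect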
APJ ag = activates the human apelin receptor APJ. P35414. CHO-K1 APJ PathHunter beta-arrestin, luminescence; 0% DMSO wells, 100% apelin. activation, % at 20 µM. 0.11% of 330,000 active. AID 2520;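 active = activation more than six SD over the plate average, tested at 20 µM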;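 note: 0% = DMSO alone and 100% = apelin-13 at 10 nM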
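assay system = CHO-K1 APJ beta-arrestin complementation cell line | input = cell density 1000 per well | dosing = compound 20 µM once, DMSO 1% | timing = compound 90 min 25 °C, reagent 1 h | measured by = luminescence from split beta-galactosidase complementation, Galacton Star/Emerald II substrate | read-out basis = APJ agonist activity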
EBI2 antag conf = EBI2 (human) antagonism, single concentration confirmation | 29% of 2,400 active | inhibition, % at 5 µM | EBI2 beta-arrestin luminescence, 7a,25-OHC antagonism | AID 651997 | shares compounds with EBI2 antag;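 active = inhibition of at least 50%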
EBI2 ag = EBI2 agonism counter-screen; activation, % at 5 µM; 2,400 tested, under 10 active; shares compounds with EBI2 antag; AID 652000; EBI2-expressing cells, agonist mode, luminescence, 60 min; 0% vehicle, 100% 7α,25-dihydroxycholesterol control;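 active = activation of at least 50%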
bGal cs = beta-galactosidase inhibition counter-screen; shares compounds with EBI2 antag; purified beta-galactosidase, luminescent Galacton Star, 15 min; inhibition, % at 5 µM; 1% of 2,400 active; AID 652176;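 active = replicate-average signal at least 3 plate SD below neutral wells, shown as high inhibition, flagging enzyme-inhibiting false positives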;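 note: 0% = DMSO wells with enzyme and 100% = wells lacking enzyme; higher means stronger loss of beta-gal luminescence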
Numbers without * were called inactive; / = no result given.

SMILES	CCR6 antag	EBI2 antag	CXCR6 inh	APJ antag	APJ ag	EBI2 antag conf	EBI2 ag	bGal cs
C=CCN(c1ccccc1OC)S(=O)(=O)c1cccc(C(=O)NCC(c2ccc(OC)cc2)N2CCCC2)c1 (stereo unspecified)	21.9	7.5	8.5	/	/	/	/	/
Cc1cccc(Oc2ncnc(N)c2[N+](=O)[O-])c1C	2.3	0.0	-0.7	6.7	-9.8	/	/	/
Cc1c(C(=O)N2CCN(C(c3ccccc3)c3ccccc3)CC2)oc2ccccc12	17.8	87.3*	-1.4	8.7	-3.9	40.3	-0.7	-5.0
FC(F)(F)c1cccc(NC(=S)Nc2cccc(NC(=S)Nc3cccc(C(F)(F)F)c3)n2)c1	-14.6	-8.4	-9.5	5.7	3.6	/	/	/
CN1CCN(C(=O)/C=C/c2ccc(Cl)c(Cl)c2)CC1	8.9	91.9*	3.7	7.3	-5.0	60.7*	2.2	3.9
CC(=O)N1CCOc2ccc(S(=O)(=O)N3CCC(C(=O)NCc4ccc(C)cc4)CC3)cc21	3.6	94.0*	4.8	-20.2	-2.2	84.5*	1.0	7.5
COc1ccc(-c2c(C)nc(N)nc2-c2ccc(OCc3ccc(C)cc3)cc2O)cc1OC	8.1	37.3	20.3	-6.6	0.7	/	/	/
Cc1ccc(NCCC(=O)c2ccccc2)cc1Cl	5.1	7.7	0.5	-10.1	-0.8	/	/	/
COc1cccc2cc(C(=O)N3CCN(c4ccc(C)cc4C)CC3)c(=O)oc12	-14.2	46.9*	0.1	13.5	3.2	32.8	0.7	8.5
COc1ccc(-c2cc(C(=O)N3CCN(c4ccccc4OC)CC3)no2)cc1OC	-7.6	7.6	1.7	-1.8	-1.9	/	/	/
COc1ccc(/C=N/N2C(=O)CSC2=S)cc1	9.1	-8.8	-7.7	-10.1	8.7	/	/	/
CN(C)c1ccc2nc3ccc(=O)cc-3sc2c1	/	-3.5	-1.0	/	/	/	/	/
Cc1ccc(CNC(=O)/C(C#N)=C/c2ccc(C)s2)cc1	6.8	50.8*	4.7	19.6	5.4	31.7	0.2	-14.8
COc1ccc(-c2nc(N)ncc2-c2ccc(OC)c(OC)c2)c(O)c1	4.4	57.3*	0.8	10.3	-0.6	26.5	0.4	-6.4
Cc1ccc(CNC(=O)C2CCN(S(=O)(=O)c3cccs3)CC2)cc1	7.9	59.8*	-0.6	-0.6	-1.8	50.6*	0.0	-21.4
O=C(COC(=O)/C=C/c1cccc(Br)c1)NC1CCCCC1	3.7	3.3	-5.7	-0.7	-3.1	/	/	/
COC(=O)c1ccc(C2C(Oc3ccccc3)C(=O)N2CCc2ccc(F)cc2)cc1 (stereo unspecified)	-4.9	53.3*	-8.6	-10.6	1.1	31.6	-0.5	4.8
COc1cc(CN2CCN(C(=O)c3ccc(-c4ccccc4)cc3)CC2)cc(OC)c1OC	8.1	47.9*	10.5	-3.9	-2.7	32.5	0.3	8.3
CC(=O)c1ccc(S(=O)(=O)NCC(=O)NC(c2nc3ccccc3[nH]2)C(C)C)cc1 (stereo unspecified)	1.7	-2.8	-3.8	15.3	0.0	/	/	/
N#Cc1nc(COc2ccc(F)cc2)oc1N1CCN(Cc2ccccc2)CC1	13.5	35.2	5.6	4.7	-5.4	/	/	/
CC(=O)NC(c1ccc(F)c(F)c1)c1nc(-c2cccc(F)c2)cs1 (stereo unspecified)	/	-2.0	5.1	/	/	/	/	/
C[C@@]12CC[C@@H](C3=C(CCC3)C1)N2c1ccccc1	/	0.7	/	/	/	/	/	/
CCCCn1nnnc1C(c1cc2ccccc2o1)N1CCN(CC(=O)NC(C)C)CC1 (stereo unspecified)	/	-2.5	0.0	/	/	/	/	/
CCOc1ccc(NC(=S)Nc2ccc(OC(F)(F)F)cc2)cc1	-7.2	75.8*	0.7	20.5	-1.5	53.4*	-1.0	-19.3
O=c1c2ccccc2n(Cc2ccccc2F)c(=O)n1Cc1ccccc1F	22.0	53.6*	16.5	13.6	-5.5	16.9	1.1	10.9
SMILES	CCR6 antag	EBI2 antag	CXCR6 inh	APJ antag	APJ ag	EBI2 antag conf	EBI2 ag	bGal cs
O=C(CN1CCOCC1)Nc1ccc([N+](=O)[O-])cc1Br	11.8	-0.3	1.0	-8.4	-1.8	/	/	/
CC(=O)NC(=S)Nc1sc2c(c1C(N)=O)CCC(C)C2 (stereo unspecified)	38.7	36.7*	38.8*	28.2	-7.4	21.1	-0.2	8.8
COc1ccccc1N1CCN(C(=O)c2ccoc2C)CC1	-19.6	-6.9	0.0	-8.7	-1.8	/	/	/
CCN(CC)S(=O)(=O)c1ccc(C(O)=C(C#N)c2nc3ccccc3n2C)cc1	13.0	-0.6	2.1	/	/	/	/	/
COc1ccc(NC(=O)c2ccc(CN3CCN(c4ccccc4)CC3)cc2)cc1	-12.4	60.6*	5.1	8.5	-1.2	22.7	1.5	8.3
COC(=O)c1sc(NC(=O)OCc2ccccc2)nc1CCNC(=O)OC(C)(C)C	/	2.5	/	/	/	/	/	/
CSc1ccc(/C=N/N2CCN(Cc3ccc(Cl)cc3)CC2)cc1	3.2	4.5	-9.1	6.4	-0.5	/	/	/
Cc1cccc2c1-c1sc(C(=O)Nc3ccccc3N3CCN(C)CC3)cc1CO2	19.8	6.7	2.1	14.7	-2.7	/	/	/
Cc1ccc(N2CCN(C(=O)c3cc(-c4ccc(F)cc4)[nH]c3C)CC2C)cc1 (stereo unspecified)	-15.8	53.0*	7.8	-22.5	-1.5	32.9	1.4	6.5
Nc1ncnc2c1ncn2[C@@H]1O[C@H](CNCC(O)CO)[C@@H](O)[C@H]1O (stereo partly specified)	18.8	-7.8	4.2	/	/	/	/	/
CCCCC[C@H](C)N1C[C@H](COCc2ccccc2)Oc2cc(N3CC[C@@H](N(C)C)C3)ccc2S1(=O)=O	/	10.4	11.6	/	/	/	/	/
O=C(c1ccc2ncsc2c1)N1CCN(c2ccccc2Cl)CC1	-2.6	73.9*	0.0	-2.0	-0.6	53.9*	0.7	1.1
COc1ccccc1S(=O)(=O)Cc1ccc(C(=O)NCCCN2CCN(c3ccc(F)cc3)CC2)o1	13.3	-7.2	-3.8	-8.2	-3.6	/	/	/
COc1ccc(-c2cc(-c3ccccc3)c(C#N)c(S(C)(=O)=O)n2)cc1	-3.8	65.7*	2.9	-5.5	3.6	71.8*	5.0	8.1
CCCCCCn1c(N2CCN(c3cccc(Cl)c3)CC2)nc2c1c(=O)[nH]c(=O)n2C	10.3	36.5*	10.7	17.9	-2.8	18.6	0.4	5.2
COc1ccc(-c2nc(N)nc(C)c2-c2ccc(Cl)cc2)c(O)c1	1.8	79.7*	1.0	17.1	-0.8	62.0*	1.4	2.2

Source: PubChem (Sanford-Burnham Center for Chemical Genomics)
